Source: publication PMC6626684 (Biochemical and biophysical research communications, 2019)

Key:
WT mTRPV1 = WT mTRPV1 (Mus musculus, UniProt Q704Y3); assay: Live-cell calcium fluorescence imaging; type: cell-based
WT TRPV1 [1] = biological target: T1, WT TRPV1 (Mus musculus, UniProt Q704Y3); conditions: mTRPV1; cited from earlier work
mTRPV1 E571A = mTRPV1 E571A (Mus musculus, UniProt Q704Y3, E571A); assay: Live-cell calcium fluorescence imaging; type: cell-based
mTRPV1 T551V = mTRPV1 T551V (Mus musculus, UniProt Q704Y3, T551V); assay: Live-cell calcium fluorescence imaging; type: cell-based; conditions: for Hill slope factor: calcium imaging, T551V
Chain of mTRPV1 T551V (Q704Y3 whole entry T551V): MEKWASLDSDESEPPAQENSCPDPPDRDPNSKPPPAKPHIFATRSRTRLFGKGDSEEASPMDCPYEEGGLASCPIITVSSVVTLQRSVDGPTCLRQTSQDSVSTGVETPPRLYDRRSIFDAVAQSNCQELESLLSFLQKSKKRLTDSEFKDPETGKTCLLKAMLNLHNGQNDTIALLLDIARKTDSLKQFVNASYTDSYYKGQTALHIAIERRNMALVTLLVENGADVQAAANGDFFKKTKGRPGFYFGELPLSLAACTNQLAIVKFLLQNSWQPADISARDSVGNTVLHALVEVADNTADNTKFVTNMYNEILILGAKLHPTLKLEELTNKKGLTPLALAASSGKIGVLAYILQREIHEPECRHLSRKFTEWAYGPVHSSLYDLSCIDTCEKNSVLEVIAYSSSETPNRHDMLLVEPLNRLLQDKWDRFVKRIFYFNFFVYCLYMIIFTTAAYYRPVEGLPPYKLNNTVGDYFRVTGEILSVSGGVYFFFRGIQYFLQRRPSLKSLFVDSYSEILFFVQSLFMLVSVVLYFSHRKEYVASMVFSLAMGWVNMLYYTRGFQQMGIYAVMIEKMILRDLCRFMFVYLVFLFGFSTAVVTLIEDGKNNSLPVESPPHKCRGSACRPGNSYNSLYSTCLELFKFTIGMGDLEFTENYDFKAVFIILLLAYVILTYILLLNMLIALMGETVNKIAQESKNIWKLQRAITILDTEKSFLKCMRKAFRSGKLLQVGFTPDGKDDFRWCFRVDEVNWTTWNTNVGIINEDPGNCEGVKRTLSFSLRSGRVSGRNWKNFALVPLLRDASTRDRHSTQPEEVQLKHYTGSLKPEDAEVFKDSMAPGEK

TRPV1 E571A = TRPV1 E571A (Mus musculus, UniProt Q704Y3, E571A); assay: Single-channel inside-out patch-clamp recording, E571A mutant; type: cell-based; conditions: for Hill slope factor: electrophysiology, E571A
Chain of TRPV1 E571A (Q704Y3 whole entry E571A): as the sequence (Q704Y3 whole entry T551V) above, with V551T, E571A counted along it

[2] = psychophysical tests; cited from earlier work
TRPV1 T671V = TRPV1 T671V (Mus musculus, UniProt Q704Y3, T671V); assay: Single-channel inside-out patch-clamp recording, T671V mutant; type: cell-based
Chain of TRPV1 T671V (Q704Y3 whole entry T671V): as the sequence (Q704Y3 whole entry T551V) above, with V551T, T671V counted along it

WT TRPV1 [3] = biological target: T1, WT TRPV1; assay: Single-channel inside-out patch-clamp recording, WT channel; type: cell-based; conditions: for Hill slope factor: electrophysiology
TRPV1 T551V = TRPV1 T551V (Mus musculus, UniProt Q704Y3, T551V); assay: Single-channel inside-out patch-clamp recording, T551V mutant; type: cell-based; conditions: for Hill slope factor: electrophysiology; for Hill slope factor / open probability: T551V
Chain of TRPV1 T551V (Q704Y3 whole entry T551V): as the sequence (Q704Y3 whole entry T551V) above

TRPV1 T671S [4] = biological target: T2, TRPV1 T671S (Mus musculus, UniProt Q704Y3, T671S); conditions: capsaicin stimulation; cited from earlier work
T2 sequence (Q704Y3 whole entry T671S): as the sequence (Q704Y3 whole entry T551V) above, with V551T, T671S counted along it

[5] = test system: non-transfected HEK293 cells; assay: Calcium imaging control in non-transfected cells; type: cell-based
TRPV1 T671S [6] = biological target: T2, TRPV1 T671S; assay: Single-channel inside-out patch-clamp recording, T671S mutant; type: cell-based; conditions: most piperine concentrations tested
Method in brief: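 HEK293 cells transiently transfected (Lipofectamine 2000) with eYFP-fused mouse TRPV1 mutant, used 1–2 days later. Inside-out patches held at 0 mV for 50 ms, stepped to +80 mV for 1 s. Symmetrical 130 mM NaCl, 0.2 mM EDTA, 3 mM HEPES pH 7.2, no Ca2+, 25°C. Filtered at 2.25 kHz, sampled at 10 kHz. Po from Gaussian fits to all-point histograms; patches with >2 channels discarded. Repeated-measures two-way ANOVA.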

Chain of WT mTRPV1 (Q704Y3 whole entry): as the sequence (Q704Y3 whole entry T551V) above, with V551T counted along it
T1 sequence (Q704Y3 whole entry): as the sequence (Q704Y3 whole entry T551V) above, with V551T counted along it
Chain of mTRPV1 E571A (Q704Y3 whole entry E571A): as the sequence (Q704Y3 whole entry T551V) above, with V551T, E571A counted along it

| SMILES | EC50 (mTRPV1 E571A) [nM] | Hill slope factor (mTRPV1 E571A; calcium imaging, E571A) | EC50 (mTRPV1 T551V) [µM] | Hill slope factor (mTRPV1 T551V) | EC50 (TRPV1 E571A) [µM] | Hill slope factor (TRPV1 E571A) | relative pungency-taste threshold [2] [µM] | EC50 (WT mTRPV1) [nM] | Hill slope factor (WT mTRPV1; calcium imaging, WT) | Hill slope factor (WT TRPV1 [3]; WT) | EC50 (TRPV1 T551V) [µM] | Hill slope factor (TRPV1 T551V) | other results |
| --- | --- | --- | --- | --- | --- | --- | --- | --- | --- | --- | --- | --- | --- |
| Oc1cc2c(cc1O)CN(C(=S)NCCc1ccc(Cl)cc1)CCC2 [CZP, capsazepine] | – | – | – | – | – | – | – | – | – | – | – | – | inhibition of fluorescence intensity increase induced by 10 μM piperine (WT mTRPV1; 10 μM CZP with 10 μM piperine, calcium imaging): almost completely inhibited |
| COc1cc(CNC(=O)CCCC/C=C/C(C)C)ccc1O [capsaicin] | 1000 ± 40 | 3.0 | 1 ± 0.02 | 3.3 | 1.3 ± 0.03 | 3.0 | 0.6 | 100 ± 2 | 1.9 | 1.9 | 1.4 ± 0.03 | 3.3 | maximum open probability (WT TRPV1 [1]): above 90%; currents from the same patches (TRPV1 T671V; capsaicin (10 μM)): robust currents; channel activity of T671S when stimulated (TRPV1 T671S [4]): wildtype-like activities |
| O=C(/C=C/C=C/c1ccc2c(c1)OCO2)N1CCCCC1 [piperine, Piperine] | 3500 ± 500 | 2.2 | 5.1 ± 0.7 | 1.3 | 277 ± 36.5 | 0.7 | 10.5 | 3300 ± 700 | 2.2 | 2.2 | 93.5 ± 15.1 | 0.9 | fluorescence signal at 30 μM (mTRPV1 E571A; 30 μM piperine, E571A expressing cells): decreased substantially; efficacy (mTRPV1 E571A; calcium imaging, E571A, normalized to 10 μM capsaicin response): 77.1 ± 7.3%; fluorescence signal at 30 μM (mTRPV1 T551V; 30 μM piperine, T551V expressing cells): decreased substantially; Emax (TRPV1 E571A; read-out: maximum activation open probability (estimated)): 22%; perceived pungency level, times lower than capsaicin [2]: 10-to-100 times; fluorescence intensity of the cells at 30 μM (WT mTRPV1; 30 μM piperine, WT, consistent with channel desensitization): decreased; efficacy (WT mTRPV1; calcium imaging, WT, normalized to 10 μM capsaicin response): 82.7 ± 5.7%; non-specific effects in untransfected cells [5]: no detectable non-specific effects; channel activity (TRPV1 T671V; 30 μM piperine): no channel activity; EC50 (WT TRPV1 [3]): 252 ± 38.1 µM; open probability (Po) (WT TRPV1 [3]; 30 μM piperine, WT): 10%; maximal Po predicted by extrapolation (WT TRPV1 [3]; WT, extrapolation of Hill fit): about 36%; open probability (TRPV1 T551V; 10 μM piperine): 12.3 ± 2.2%; open probability (TRPV1 T551V; 30 μM piperine): 25.8 ± 5.1%; open probability compared with wildtype channels (TRPV1 T671S [6]): significantly lower |
